Consider two compounds from ChEMBL document CHEMBL4014346, “Lead Optimization Generates CYP11B1 Inhibitors of Pyridylmethyl Isoxazole Type with Improved Pharmacological Profile for the Treatment of Cushing's Disease” (J Med Chem, 2017).

A short description of data set [1]: Half life in rat liver S9 fractions at 1 uM in presence of NADPH/UDPGA by LC-MS/MS analysis. The data set is classed as ADME, tissue-based. The essentials:
(§1)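 Samples taken at 0, 5, 15 and 60 min, stopped with cold acetonitrile containing internal standard. Remaining parent measured by LC-MS/MS.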

The target of data set [2] is T1, Cytochrome P450 11B1, mitochondrial (Rattus norvegicus, UniProt P15393).
T1 sequence (P15393 whole entry): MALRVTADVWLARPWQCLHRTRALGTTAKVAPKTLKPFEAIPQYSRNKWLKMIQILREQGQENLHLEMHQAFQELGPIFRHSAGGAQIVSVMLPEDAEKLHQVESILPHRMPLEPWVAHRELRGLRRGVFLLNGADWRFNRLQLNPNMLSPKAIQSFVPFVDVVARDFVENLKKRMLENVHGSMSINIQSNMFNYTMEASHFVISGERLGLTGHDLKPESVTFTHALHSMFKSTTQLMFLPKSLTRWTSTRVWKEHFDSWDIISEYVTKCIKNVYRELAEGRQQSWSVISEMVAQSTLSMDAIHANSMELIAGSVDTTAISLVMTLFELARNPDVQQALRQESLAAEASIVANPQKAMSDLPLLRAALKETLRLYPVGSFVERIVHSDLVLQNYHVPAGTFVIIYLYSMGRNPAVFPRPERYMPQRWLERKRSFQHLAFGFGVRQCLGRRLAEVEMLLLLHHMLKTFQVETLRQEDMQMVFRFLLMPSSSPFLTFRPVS
Put plainly: Inhibition of rat CYP11B1 expressed in hamster V79MZ cells using [1,2-3H]-11-deoxycorticosterone as substrate after 6 hrs by HPLC analysis. The data set is classed as cell-based. A digest of the protocol:
(§2)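 V79MZ cells expressing recombinant human CYP11B1 or CYP11B2, or rat CYP11B1, incubated with [1,2-³H]-11-deoxycorticosterone (100 nM) and inhibitor over a range of concentrations; ketoconazole as reference.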

In data set [3] the target is T2, Cytochrome P450 11B2, mitochondrial (Homo sapiens, UniProt P19099).
T2 sequence (P19099 whole entry): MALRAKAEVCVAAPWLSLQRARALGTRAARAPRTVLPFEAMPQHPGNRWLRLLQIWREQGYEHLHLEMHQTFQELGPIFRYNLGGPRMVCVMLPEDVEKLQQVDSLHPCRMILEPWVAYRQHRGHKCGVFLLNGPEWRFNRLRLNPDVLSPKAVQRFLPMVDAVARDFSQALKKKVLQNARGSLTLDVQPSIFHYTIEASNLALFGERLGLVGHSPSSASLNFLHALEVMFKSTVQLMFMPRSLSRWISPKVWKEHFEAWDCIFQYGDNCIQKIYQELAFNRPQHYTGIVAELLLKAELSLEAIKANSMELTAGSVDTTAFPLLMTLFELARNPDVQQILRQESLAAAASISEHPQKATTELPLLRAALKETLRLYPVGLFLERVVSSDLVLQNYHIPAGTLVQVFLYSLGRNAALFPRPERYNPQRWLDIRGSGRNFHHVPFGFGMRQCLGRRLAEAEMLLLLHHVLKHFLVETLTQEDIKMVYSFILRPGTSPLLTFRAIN
Put plainly: Inhibition of human CYP11B2 expressed in hamster V79MZ cells using [1,2-3H]-11-deoxycorticosterone as substrate after 6 hrs by HPLC analysis. Format: ADME, cell-based. A digest of the protocol:
as §2

The nature of data set [4]: Cytotoxicity against HEK293 cells assessed as reduction in cell viability after 66 hrs by MTT assay. Format: cell-based. Conditions: human. A digest of the protocol: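 HEK293 cells seeded at 2x10⁵ per well; 4 h later, compound added at 100–6.25 µM in quadruplicate in 1% DMSO. MTT read-out at 570 nm after 66 h against vehicle control; IC20 derived by curve fitting.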

In a further data set the target is T3, CYP19A1 (Homo sapiens, UniProt P11511).
T3 sequence (P11511 whole entry): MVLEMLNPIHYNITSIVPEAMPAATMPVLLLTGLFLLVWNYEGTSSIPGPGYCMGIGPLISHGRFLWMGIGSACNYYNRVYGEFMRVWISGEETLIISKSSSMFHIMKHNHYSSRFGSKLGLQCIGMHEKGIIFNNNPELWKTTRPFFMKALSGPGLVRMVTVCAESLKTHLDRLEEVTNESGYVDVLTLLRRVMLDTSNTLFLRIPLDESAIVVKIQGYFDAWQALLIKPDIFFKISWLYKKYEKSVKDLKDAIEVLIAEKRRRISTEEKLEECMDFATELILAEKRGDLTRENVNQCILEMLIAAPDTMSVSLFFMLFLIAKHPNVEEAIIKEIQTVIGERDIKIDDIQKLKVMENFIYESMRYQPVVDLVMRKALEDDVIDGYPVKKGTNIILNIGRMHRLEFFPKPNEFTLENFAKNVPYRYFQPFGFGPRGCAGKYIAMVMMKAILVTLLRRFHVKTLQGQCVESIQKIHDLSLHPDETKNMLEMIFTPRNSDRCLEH
The data set can be described thus: Inhibition of human placental microsomal CYP19A1 at 2 uM using [1beta-3H]-androstenedione as substrate after 20 mins in presence of NADPH by scintillation spectrometric method relative to control. Conditions: placental microsomes, probe [1beta-3H]-androstenedione. The data set is classed as ADME. The essentials:
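Human placental microsomal CYP19A1; [1β-³H]androstenedione (500 nM) as substrate; test compounds at 2 µM; fadrozole and aminoglutethimide as references.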

The subject of data set [5] is Salmonella typhimurium. The data set can be described thus: Mutagenicity in Salmonella typhimurium TA7001/7002/7003/7004/7005/7006 up to 100 uM in presence of rat liver S9 fraction by Ames 2 assay. The data set is classed as toxicity. Particulars: salmonella enterica subsp. enterica serovar typhimurium. The essentials: (§3)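 AMES II kit with Salmonella typhimurium TA98 and TA7001–TA7006, run with or without rat liver S9 fraction according to the kit instructions.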

Data set [6] in a line: Half life in human liver S9 fractions at 1 uM in presence of NADPH/UDPGA by LC-MS/MS analysis. The data set is classed as ADME. A digest of the protocol: as §1
Data set [7] can be described thus: Plasma concentration in Sprague-Dawley rat at 100 mg/kg, po administered as single dose after 1 hr by HPLC-MS/MS analysis. The data set is classed as ADME, organism-based. A digest of the protocol:
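One female Sprague-Dawley rat dosed orally with a suspension in 0.5% porcine gelatin/5% mannitol in water, under 2% isoflurane. Tail-vein blood in citrate; plasma precipitated with acetonitrile containing diphenhydramine internal standard and quantified by HPLC-MS/MS.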

The next data set deals with CYP2D6 (Homo sapiens, UniProt P10635). Put plainly: Inhibition of recombinant human CYP2D6 expressed in baculovirus infected insect cell microsomes at 1 uM relative to control. The data set is classed as ADME. A digest of the protocol:
(§4)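 Recombinant human CYP1A2, 2B6, 2C9, 2C19, 2D6 and 3A4 in baculovirus-infected insect-cell microsomes, assayed per kit instructions; test compound at 1 µM, percent inhibition.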

Data set [8] relates to Salmonella typhimurium. The data set can be described thus: Mutagenicity in Salmonella typhimurium TA7001/7002/7003/7004/7005/7006 up to 100 uM by Ames 2 assay. Particulars: salmonella enterica subsp. enterica serovar typhimurium. The data set is classed as toxicity. A digest of the protocol:
as §3

A further data set has as its target CYP3A4 (Homo sapiens, UniProt P08684). Put plainly: Inhibition of recombinant human CYP3A4 expressed in baculovirus infected insect cell microsomes at 1 uM relative to control. Format: ADME. The essentials:
as §4

Data set [9] can be described thus: Aqueous solubility of the compound in 2% DMSO up to 24 hrs. Format: physicochemical.
The next data set addresses CYP2C9 (Homo sapiens, UniProt P11712). The data set can be described thus: Inhibition of recombinant human CYP2C9 expressed in baculovirus infected insect cell microsomes at 1 uM relative to control. Format: ADME. A digest of the protocol: as §4

Structures are written as SMILES.

Chain of CYP2D6 (P10635 whole entry): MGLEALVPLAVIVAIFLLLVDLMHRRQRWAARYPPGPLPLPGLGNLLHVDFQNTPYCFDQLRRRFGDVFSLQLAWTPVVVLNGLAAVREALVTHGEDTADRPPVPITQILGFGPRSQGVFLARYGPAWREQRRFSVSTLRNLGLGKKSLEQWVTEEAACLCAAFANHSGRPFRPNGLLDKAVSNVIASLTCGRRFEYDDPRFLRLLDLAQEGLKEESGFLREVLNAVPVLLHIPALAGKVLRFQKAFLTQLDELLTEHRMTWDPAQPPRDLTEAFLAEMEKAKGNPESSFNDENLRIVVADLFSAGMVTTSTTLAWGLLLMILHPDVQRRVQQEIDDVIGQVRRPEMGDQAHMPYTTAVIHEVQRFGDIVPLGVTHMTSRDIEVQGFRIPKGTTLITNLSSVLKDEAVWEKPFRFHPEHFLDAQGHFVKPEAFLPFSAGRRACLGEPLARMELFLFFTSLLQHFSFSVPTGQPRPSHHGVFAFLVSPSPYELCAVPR
Chain of CYP3A4 (P08684 whole entry): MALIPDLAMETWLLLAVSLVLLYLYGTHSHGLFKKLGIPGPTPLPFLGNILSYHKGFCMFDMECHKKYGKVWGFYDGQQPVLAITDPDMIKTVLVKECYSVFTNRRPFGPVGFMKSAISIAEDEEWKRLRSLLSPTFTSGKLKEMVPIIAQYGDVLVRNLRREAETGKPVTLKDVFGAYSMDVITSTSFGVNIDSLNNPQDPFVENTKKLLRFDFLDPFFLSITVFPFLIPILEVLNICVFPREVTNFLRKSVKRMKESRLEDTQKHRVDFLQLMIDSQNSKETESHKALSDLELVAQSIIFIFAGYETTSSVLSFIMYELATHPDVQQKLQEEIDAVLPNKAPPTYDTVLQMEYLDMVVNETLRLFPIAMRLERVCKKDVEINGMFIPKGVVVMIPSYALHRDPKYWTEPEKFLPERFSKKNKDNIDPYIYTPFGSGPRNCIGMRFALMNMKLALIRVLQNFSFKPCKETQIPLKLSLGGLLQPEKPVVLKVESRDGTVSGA
Chain of CYP2C9 (P11712 whole entry): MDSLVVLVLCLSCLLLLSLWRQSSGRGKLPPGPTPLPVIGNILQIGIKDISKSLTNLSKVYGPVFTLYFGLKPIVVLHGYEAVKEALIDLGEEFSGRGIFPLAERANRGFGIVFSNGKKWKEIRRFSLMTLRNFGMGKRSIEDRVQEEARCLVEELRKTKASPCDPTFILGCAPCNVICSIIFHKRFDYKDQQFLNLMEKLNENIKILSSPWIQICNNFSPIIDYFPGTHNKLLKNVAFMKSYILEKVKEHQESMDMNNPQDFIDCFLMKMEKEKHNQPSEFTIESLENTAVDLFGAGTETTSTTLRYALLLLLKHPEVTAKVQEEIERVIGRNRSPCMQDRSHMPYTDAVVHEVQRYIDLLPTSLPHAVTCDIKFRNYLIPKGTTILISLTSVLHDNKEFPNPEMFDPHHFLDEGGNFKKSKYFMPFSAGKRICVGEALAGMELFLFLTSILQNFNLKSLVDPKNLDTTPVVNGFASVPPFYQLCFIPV

For the compound `Cc1cncc(Cc2cc(-c3ccccc3)no2)c1`, the figures for the half-life at 1 µM in [1] and in data set [6] were 0.5 h and 2.42 h, respectively. Moreover, the IC50 was 4000 nM in data set [2] and 82 nM in data set [3]. In data set [4], the concentration for an effect of 20% (IC20) at 66 h was found to be 28000 nM. Moreover, the inhibition at 20 min, 2 µM on CYP19A1 is ≤ 9%. For the same compound, the Activity result in the data set with Salmonella typhimurium [5] and with Salmonella typhimurium [8] was “Non-Toxic” throughout. The concentration at 1 h in data set [7] was determined as 2.5 µM. Besides, the inhibition at 1 µM stood at 0% at CYP2D6, 61% at CYP3A4 and 28% on CYP2C9. In addition, in data set [9], the solubility at 24 h is > 200 µM.
With `COc1cncc(Cc2cc(-c3ccccc3)no2)c1`, the half-life at 1 µM in [1] worked out at 0.383 h; in data set [6] it was 2.08 h. The IC50 in data set [2] stood at 1800 nM; in data set [3], 27 nM. The IC20 at 66 h in data set [4] was 42000 nM. Moreover, at CYP19A1, the inhibition at 20 min, 2 µM is ≤ 9%. Besides, the Activity entry in the data set with Salmonella typhimurium [5] and with Salmonella typhimurium [8] was “Non-Toxic” throughout. Also, in data set [7], the concentration at 1 h was 19.7 µM. For the same compound, the results for the inhibition at 1 µM at CYP2D6, at CYP3A4 and at CYP2C9 were 8%, 33% and 17%, respectively. Besides, the solubility at 24 h in [9] was > 200 µM.

In general, half-life refers to the time in which the quantity being followed falls by half. As usually defined, the IC50 is the concentration needed to halve the response being measured. A lower IC50 goes with greater potency in that assay. One may read the IC20 as the point of the concentration-response curve where the effect stands at 20%. Broadly, the inhibition is the relative decrease from the control value, in per cent. The solubility is the concentration that dissolves in the medium under given conditions.
